Experimental data: ChEMBL document CHEMBL3102692 (Bioorg Med Chem Lett, 2014)
Active and inactive are the calls of the source. The rule behind the calls is not given here.

Assays:
Beta-secretase 1 [1] = target: T1, Beta-secretase 1 (Homo sapiens, UniProt P56817); experiment: Inhibition of recombinant BACE1 (unknown origin) at 1.3 mM
In short: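 Recombinant BACE1 was incubated with a synthetic dodecapeptide substrate carrying the Swedish-type BACE1 cleavage sequence, in 40 mM AcONa buffer (pH 4.0) with 10% glycerol, 10 mM DTT and 4 M NaCl. The reaction mixture was analysed by reversed-phase C18 HPLC using a 10–40% MeCN gradient over 30 min in aq 0.1% TFA. Inhibition was read from the decrease of the substrate.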

Beta-secretase 1 [2] = target: T1, Beta-secretase 1; experiment: Inhibition of recombinant BACE1 (unknown origin) at 0.67 mM
Beta-secretase 1 [3] = target: T1, Beta-secretase 1; experiment: Inhibition of recombinant BACE1 (unknown origin)
Beta-secretase 1 [4] = target: T1, Beta-secretase 1; experiment: Non-competitive inhibition of recombinant BACE1 (unknown origin) by Lineweaver-Burk plot analysis

T1 sequence (P56817 whole entry): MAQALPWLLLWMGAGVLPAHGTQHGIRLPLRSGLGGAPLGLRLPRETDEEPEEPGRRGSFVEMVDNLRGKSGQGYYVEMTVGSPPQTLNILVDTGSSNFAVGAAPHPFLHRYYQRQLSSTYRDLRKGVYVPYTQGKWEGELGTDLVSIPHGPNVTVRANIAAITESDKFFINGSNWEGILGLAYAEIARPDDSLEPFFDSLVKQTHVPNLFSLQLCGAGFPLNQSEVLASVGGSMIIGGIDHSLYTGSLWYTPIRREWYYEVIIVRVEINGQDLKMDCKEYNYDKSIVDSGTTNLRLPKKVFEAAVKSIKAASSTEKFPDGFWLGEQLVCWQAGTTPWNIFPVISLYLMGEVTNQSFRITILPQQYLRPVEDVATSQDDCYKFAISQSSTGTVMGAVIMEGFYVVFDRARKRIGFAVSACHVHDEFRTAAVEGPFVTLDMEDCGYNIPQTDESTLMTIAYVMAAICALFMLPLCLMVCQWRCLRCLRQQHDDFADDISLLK

Compound | inhibition (Beta-secretase 1 [2]) [%] | further results
COCCOCOc1ccc(CCC(=O)CC(O)CCc2ccc(OCOCCOC)c(OC)c2)cc1OC (stereo unspecified) |  | inhibition (Beta-secretase 1 [1]): 15%
O=C(/C=C(O)/C=C/c1ccccc1)/C=C/c1ccc(O)c(O)c1 | 26 | 
O=C(/C=C(O)/C=C/c1c[nH]c2ccccc12)/C=C/c1ccc(O)c(O)c1 | 71 | IC50 (Beta-secretase 1 [3]): 0.45 mM
COCCOCOc1ccc(CCC(=O)/C=C(\O)CCc2ccc(OCOCCOC)c(OC)c2)cc1OC |  | inhibition (Beta-secretase 1 [1]): 17%
COc1ccc(CCC(=O)C(C(C)C)C(O)CCc2ccc(OC)c(OC)c2)cc1OC (stereo unspecified) | 1 | 
N#Cc1cccc(/C=C/C(O)=C/C(=O)/C=C/c2ccc(O)c(O)c2)c1 | 21 | 
O=C(/C=C(O)/C=C/c1ccc(O)cc1)/C=C/c1ccc(O)c(O)c1 | 18 | 
COCCOCOC(=C\C(=O)/C=C/c1ccc(OCOCCOC)c(OC)c1)/C=C/c1ccc(OCOCCOC)c(OC)c1 |  | inhibition (Beta-secretase 1 [1]): 36%
COCOc1ccc(/C=C/C(=O)/C=C(O)/C=C/c2ccc(OCOC)c(OC)c2)cc1OC | 7 | 
COc1ccccc1/C=C/C(O)=C/C(=O)/C=C/c1ccc(O)c(O)c1 | 47 | IC50 (Beta-secretase 1 [3]): 1.4 mM
COc1cc(CCC(=O)CC(O)CCc2ccc(O)c(OC)c2)ccc1O (stereo unspecified) |  | inhibition (Beta-secretase 1 [1]): 7%
COc1ccc(/C=C/C(=O)/C=C(O)/C=C/c2ccc(OC)c(OC)c2)cc1OC | 0 | 
COCCOCOc1ccc(/C=C/C(=O)/C=C(O)/C=C/c2ccc(OCOCCOC)c(OC)c2)cc1OC |  | inhibition (Beta-secretase 1 [1]): 19%
COc1cc(/C=C/C(O)=C/C(=O)/C=C/c2ccc(O[Si](C)(C)C(C)(C)C)c(OC)c2)ccc1O |  | inhibition (Beta-secretase 1 [1]): 22%
O=C(/C=C(O)/C=C/c1cccnc1)/C=C/c1ccc(O)c(O)c1 | 21 | 
COc1cc(CCC(=O)/C=C(\O)CCc2ccc(O)c(OC)c2)ccc1O |  | inhibition (Beta-secretase 1 [1]): 7%
COc1ccc(/C=C/C(=O)/C(=C(O)/C=C/c2ccc(OC)c(OC)c2)C(C)C)cc1OC | 4 | 
COCCOCOc1ccc(/C=C/C(=O)/C=C(O)/C=C/c2ccc(O)c(OC)c2)cc1OC |  | inhibition (Beta-secretase 1 [1]): 17%

Continued, in another order:

inhibition (Beta-secretase 1 [2]) [%] | Compound | further results
100 | O=C(/C=C(O)/C=C/c1ccccc1O)/C=C/c1ccc(O)c(O)c1 | IC50 (Beta-secretase 1 [3]): 0.25 mM; inhibition (Beta-secretase 1 [4]): Active
6 | COc1cc(/C=C/C(=O)/C(=C(O)/C=C/c2ccc(O)c(OC)c2)C(C)C)ccc1O | 
33 | O=C(/C=C(O)/C=C/c1cccc(O)c1)/C=C/c1cccc(O)c1 | 
25 | O=C(/C=C(O)/C=C/c1ccc(O)c(O)c1)/C=C/c1ccc(O)c(O)c1 | IC50 (Beta-secretase 1 [3]): 2.2 mM
1 | O=C(/C=C(O)/C=C/c1ccccc1)/C=C/c1ccccc1 | 
9 | COc1ccc(CCC(O)C(C(C)C)C(O)CCc2ccc(OC)c(OC)c2)cc1OC (stereo unspecified) | 
5 | COc1ccc(CCCC(C(=O)CCc2ccc(OC)c(OC)c2)C(C)C)cc1OC (stereo unspecified) | 
30 | O=C(/C=C(O)/C=C/c1ccc[nH]1)/C=C/c1ccc(O)c(O)c1 | 
35 | COc1cc(/C=C/C(O)=C/C(=O)/C=C/c2ccc(O)cc2)ccc1O [DEMETHOXYCURCUMIN] | IC50 (Beta-secretase 1 [3]): 1.6 mM
18 | O=C(/C=C(O)/C=C/c1cccc([N+](=O)[O-])c1)/C=C/c1ccc(O)c(O)c1 | IC50 (Beta-secretase 1 [3]): 1.8 mM
5 | COc1cc(/C=C/C(=O)/C=C(O)/C=C/c2ccc(Br)cc2)ccc1O | 
